From ChEMBL document CHEMBL3232832, “Derivatives of dibenzothiophene for positron emission tomography imaging of α7-nicotinic acetylcholine receptors” (J Med Chem, 2013)

Assays:
Mus musculus [1] = assay: Toxicity in CD-1 mouse assessed as change in locomotor activity at 0.07 mCi, iv after 90 mins in presence of 3-(1,4-Diazabicyclo[3.2.2]nonan-4-yl)-6-fluorodibenzo[b,d]thiophene 5,5-Dioxide; type: organism-based; settings: in vivo, 1.5 h
Procedure, shortened: (§1)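 CD-1 mice observed for behavioral and locomotor changes during self-blockade studies. [18F]tracer (0.07 mCi, i.v.) was co-injected with the non-radioactive ligand at 0.3 or 0.2 mg/kg i.v., dissolved in saline at pH 5.5. Brains were harvested at 90 min.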

Cerebellum [2] = assay: Drug uptake in CD-1 mouse cerebellum at 70 uCi, iv administered 10 mins post spiperone challenge measured after 90 mins; type: ADME, organism-based; settings: in vivo, 1.5 h
Procedure, shortened: (§2)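 Male CD-1 mice, n=3. Drug at 2 mg/kg s.c. in saline:DMSO 5:1, with vehicle controls. [18F] radiotracer (70 µCi, SA ~14000 mCi/µmol) given i.v. 10 min later. Regions harvested 90 min after tracer, gamma counted, expressed as %ID/g. Compared by single-factor ANOVA.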

Mus musculus [3] = assay: Toxicity in CD-1 mouse assessed as change in behavioral activity at 0.07 mCi, iv after 90 mins in presence of 3-(1,4-Diazabicyclo[3.2.2]nonan-4-yl)-6-fluorodibenzo[b,d]thiophene 5,5-Dioxide; type: organism-based; settings: in vivo, 1.5 h; procedure, shortened: as §1
Cerebellum [4] = assay: Drug uptake in CD-1 mouse cerebellum at 70 uCi, iv after 90 mins in presence of cytisine; type: ADME, organism-based; settings: in vivo, 1.5 h
Procedure, shortened: (§3)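 Male CD-1 mice, n=3. […] [18F] radiotracer (70 µCi, SA ~14000 mCi/µmol) given i.v. 5 min later. Regions harvested at 90 min, gamma counted, expressed as %ID/g.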

Brain [5] = assay: Drug uptake in CD-1 mouse other brain region at 70 uCi, iv administered 10 mins post ketanserin challenge measured after 90 mins; type: ADME, organism-based; settings: in vivo, 1.5 h
Procedure, shortened: (§4)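 Male CD-1 mice (25–30 g). […] Brains removed 90 min later and dissected on ice. Regions weighed and gamma-counted against injectate standards. Result as %ID/g, mean ± SD, n=3; ANOVA versus controls.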

Hippocampus [6] = assay: Drug uptake in CD-1 mouse hippocampus at 70 uCi, iv administered 10 mins post naltrindole challenge measured after 90 mins; type: ADME, organism-based; settings: in vivo, 1.5 h; procedure, shortened: as §2
Cerebellum [7] = assay: Drug uptake in CD-1 mouse cerebellum at 70 uCi, iv administered 10 mins post naltrindole challenge measured after 90 mins; type: ADME, organism-based; settings: in vivo, 1.5 h; procedure, shortened: as §2
[8] = Drug uptake in CD-1 mouse superior and inferior colliculus at 70 uCi, iv administered 10 mins post ondansetron challenge measured after 90 mins; type: ADME, organism-based; settings: in vivo, 1.5 h; procedure, shortened: as §4
Hippocampus [9] = assay: Drug uptake in CD-1 mouse hippocampus at 70 uCi, iv administered 10 mins post SSR180711 challenge measured after 90 mins; type: ADME, organism-based; settings: in vivo, 1.5 h
Cortex [10] = assay: Drug uptake in CD-1 mouse cortex at 70 uCi, iv administered 10 mins post spiperone challenge measured after 90 mins; type: ADME, organism-based; settings: in vivo, 1.5 h; procedure, shortened: as §2
[11] = Drug uptake in CD-1 mouse frontal cortex at 70 uCi, iv followed by compound washout by gamma-counting analysis; type: ADME, organism-based; settings: in vivo
Procedure, shortened: (§5)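 Male CD-1 mice (25–30 g), three per time point. [18F] radiotracer (70 µCi, SA 8000–12000 mCi/µmol, in 0.2 mL saline) given by tail vein. Killed at several times up to 90 min. Dissected regions weighed and gamma counted against injectate standards, giving %ID/g.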

Hippocampus [12] = assay: Drug uptake in CD-1 mouse hippocampus at 0.07 mCi, iv after 90 mins relative to drug uptake in CD-1 mouse cerebellum; type: ADME, organism-based; settings: in vivo, 1.5 h
Brain [13] = assay: Drug uptake in CD-1 mouse other brain region at 70 uCi, iv administered 10 mins post naltrindole challenge measured after 90 mins; type: ADME, organism-based; settings: in vivo, 1.5 h; procedure, shortened: as §4
Cerebellum [14] = assay: Ratio of clearance in CD-1 mouse cerebellum to clearance in CD-1 mouse other brain tissues at 70 uCi, iv followed by compound washout after 90 mins by gamma-counting analysis; type: ADME, organism-based; settings: in vivo, 1.5 h
Procedure, shortened: (§6)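 CD-1 mouse baseline biodistribution after i.v. [18F]radioligand (70 µCi, 8000–12000 mCi/µmol, in 0.2 mL saline), three mice per time point to 90 min. Regional gamma-counting gave %ID/g, and each region was expressed as a ratio to cerebellum.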

Brain [15] = assay: Drug uptake in CD-1 mouse other brain region at 70 uCi, iv administered 10 mins post spiperone challenge measured after 90 mins; type: ADME, organism-based; settings: in vivo, 1.5 h; procedure, shortened: as §4
Cortex [16] = assay: Drug uptake in CD-1 mouse cortex at 70 uCi, iv after 90 mins in presence of cytisine; type: ADME, organism-based; settings: in vivo, 1.5 h; procedure, shortened: as §3
[17] = Drug uptake in CD-1 mouse superior and inferior colliculus at 70 uCi, iv after 90 mins in presence of nicotine; type: ADME, organism-based; settings: in vivo, 1.5 h
Cerebellum [18] = assay: Drug uptake in CD-1 mouse cerebellum at 70 uCi, iv followed by compound washout by gamma-counting analysis; type: ADME, organism-based; settings: in vivo; procedure, shortened: as §5
[19] = Drug uptake in CD-1 mouse superior and inferior colliculus at 70 uCi, iv administered 10 mins post SCH23390 challenge measured after 90 mins; type: ADME, organism-based; settings: in vivo, 1.5 h; procedure, shortened: as §4
Cerebellum [20] = assay: Drug uptake in CD-1 mouse cerebellum at 70 uCi, iv administered 10 mins post SSR180711 challenge measured after 90 mins; type: ADME, organism-based; settings: in vivo, 1.5 h
Brain [21] = assay: Drug uptake in CD-1 mouse other brain region at 70 uCi, iv after 90 mins in presence of cytisine; type: ADME, organism-based; settings: in vivo, 1.5 h
Cerebellum [22] = assay: Drug uptake in CD-1 mouse cerebellum at 70 uCi, iv after 90 mins in presence of nicotine; type: ADME, organism-based; settings: in vivo, 1.5 h; procedure, shortened: as §3
Thalamus = assay: Drug uptake in CD-1 mouse thalamus at 0.07 mCi, iv after 90 mins co-administered with SSR180711; type: ADME, organism-based; settings: in vivo, 1.5 h
Procedure, shortened: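 Male CD-1 mice. [18F]tracer (0.07 mCi, SA 7900 mCi/µmol, 0.2 mL) co-injected i.v. with blocker at 0 (vehicle), 0.02, 0.2, 1 or 3 mg/kg. Blocker dissolved in saline:alcohol 9:1, pH 5.5. Brain regions harvested at 90 min and gamma-counted. %ID/g, mean ± SD, n=3 per dose; ANOVA versus controls.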

Cortex [23] = assay: Drug uptake in CD-1 mouse cortex at 70 uCi, iv administered 10 mins post ketanserin challenge measured after 90 mins; type: ADME, organism-based; settings: in vivo, 1.5 h; procedure, shortened: as §2
Nucleic Acid = assay: Ratio of drug uptake from superior and inferior colliculus to cerebellum in CD-1 mouse after 90 mins; type: ADME, nucleic-acid assay; settings: 1.5 h; procedure, shortened: as §6
Cerebellum [24] = assay: Drug uptake in CD-1 mouse cerebellum at 70 uCi, iv administered 10 mins post ketanserin challenge measured after 90 mins; type: ADME, organism-based; settings: in vivo, 1.5 h; procedure, shortened: as §2
Cerebellum [25] = assay: Drug uptake in CD-1 mouse cerebellum at 70 uCi, iv administered 10 mins post ondansetron challenge measured after 90 mins; type: ADME, organism-based; settings: in vivo, 1.5 h; procedure, shortened: as §2
Hippocampus [26] = assay: Drug uptake in CD-1 mouse hippocampus at 0.07 mCi, iv after 90 mins co-administered with SSR180711; type: ADME, organism-based; settings: in vivo, 1.5 h
Procedure, shortened: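 Male CD-1 mice (25–30 g), three per dose. Blocker in saline:ethanol 9:1 pH 5.5, given i.v. with [18F] radiotracer (70 µCi, SA 7900 mCi/µmol). Blocker doses 0, 0.02, 0.2, 1 and 3 mg/kg. Regions dissected 90 min later and gamma counted. Expressed as %ID/g, mean ± SD.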

[27] = Drug uptake in CD-1 mouse superior and inferior colliculus at 70 uCi, iv followed by compound washout by gamma-counting analysis; type: ADME, organism-based; settings: in vivo
Procedure, shortened: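 Male CD-1 mice (25–30 g) given [18F]radioligand i.v. into a lateral tail vein (70 µCi, 8000–12000 mCi/µmol, in 0.2 mL saline). Killed by cervical dislocation at various times, three per time point. Brains dissected on ice; regions weighed and gamma-counted with injectate standards. Result as %ID/g.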

O=S1(=O)c2cc(N3CCN4CCC3CC4)ccc2-c2cccc([18F])c21
Active: Drug uptake (Cerebellum [2]) | Drug uptake (Brain [5]) | Drug uptake (Hippocampus [6]) | Drug uptake (Cerebellum [7]) | Drug uptake [8] | Drug uptake (Cortex [10]) | Drug uptake [11] | Drug uptake (Brain [13]) | Drug uptake (Brain [15]) | Drug uptake (Cerebellum [18]) | Drug uptake [19] | Drug uptake (Cerebellum [22]) | Drug uptake (Cortex [23]) | Drug uptake (Cerebellum [24]) | Drug uptake (Cerebellum [25]) | Drug uptake [27]
8: Ratio (Nucleic Acid)
Not Active: Drug uptake (Cerebellum [4]) | Drug uptake (Hippocampus [9]) | Drug uptake (Cortex [16]) | Drug uptake [17] | Drug uptake (Cerebellum [20]) | Drug uptake (Brain [21]) | Drug uptake (Thalamus) | Drug uptake (Hippocampus [26])
94%: Drug uptake (Hippocampus [12])
10: Ratio (Cerebellum [14])
Non-toxic: Activity (Mus musculus [1]) | Activity (Mus musculus [3])
